Measured values from ChEMBL document CHEMBL1157505, “Design and in vitro characterization of highly sst2-selective somatostatin antagonists suitable for radiotargeting” (J Med Chem, 2008).
Active and inactive are the calls of the source. The calls are words filed in the database; no cut-off is given here.

Key:
[1] = biological target: Somatostatin receptor type 1 (Homo sapiens, UniProt P30872); test: Displacement of [125I][LTT]SRIF28 from human cloned sst1 receptor by autoradiography
[2] = biological target: Somatostatin receptor type 3 (Homo sapiens, UniProt P32745); test: Displacement of [125I][LTT]SRIF28 from human cloned sst3 receptor by autoradiography
Somatostatin receptor type 3, sequence (P32745 whole entry): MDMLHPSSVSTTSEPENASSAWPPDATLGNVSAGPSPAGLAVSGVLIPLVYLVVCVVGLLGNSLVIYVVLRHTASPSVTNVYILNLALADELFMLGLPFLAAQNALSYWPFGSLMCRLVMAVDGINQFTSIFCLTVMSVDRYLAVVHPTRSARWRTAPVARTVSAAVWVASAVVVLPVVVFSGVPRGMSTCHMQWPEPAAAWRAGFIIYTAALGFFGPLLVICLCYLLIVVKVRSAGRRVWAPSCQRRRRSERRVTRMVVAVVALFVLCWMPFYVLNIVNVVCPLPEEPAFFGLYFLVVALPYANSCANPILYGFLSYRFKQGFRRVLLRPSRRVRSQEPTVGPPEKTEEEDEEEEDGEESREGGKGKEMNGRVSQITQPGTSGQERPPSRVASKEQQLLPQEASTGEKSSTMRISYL

[3] = biological target: Somatostatin receptor type 4 (Homo sapiens, UniProt P31391); test: Displacement of [125I][LTT]SRIF28 from human cloned sst4 receptor by autoradiography
Somatostatin receptor type 4, sequence (P31391 whole entry): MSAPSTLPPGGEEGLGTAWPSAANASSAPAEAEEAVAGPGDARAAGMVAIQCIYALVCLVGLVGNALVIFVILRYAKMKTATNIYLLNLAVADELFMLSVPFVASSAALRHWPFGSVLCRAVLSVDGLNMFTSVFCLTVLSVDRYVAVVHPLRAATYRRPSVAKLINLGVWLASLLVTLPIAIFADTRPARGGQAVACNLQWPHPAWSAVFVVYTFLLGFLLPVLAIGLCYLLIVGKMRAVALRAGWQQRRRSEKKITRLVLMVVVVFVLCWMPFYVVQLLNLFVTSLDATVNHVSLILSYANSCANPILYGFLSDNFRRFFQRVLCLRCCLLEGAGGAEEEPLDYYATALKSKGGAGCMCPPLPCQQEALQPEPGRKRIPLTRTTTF

[4] = biological target: Somatostatin receptor type 5 (Homo sapiens, UniProt P35346); test: Displacement of [125I][LTT]SRIF28 from human cloned sst5 receptor by autoradiography
Somatostatin receptor type 5, sequence (P35346 whole entry): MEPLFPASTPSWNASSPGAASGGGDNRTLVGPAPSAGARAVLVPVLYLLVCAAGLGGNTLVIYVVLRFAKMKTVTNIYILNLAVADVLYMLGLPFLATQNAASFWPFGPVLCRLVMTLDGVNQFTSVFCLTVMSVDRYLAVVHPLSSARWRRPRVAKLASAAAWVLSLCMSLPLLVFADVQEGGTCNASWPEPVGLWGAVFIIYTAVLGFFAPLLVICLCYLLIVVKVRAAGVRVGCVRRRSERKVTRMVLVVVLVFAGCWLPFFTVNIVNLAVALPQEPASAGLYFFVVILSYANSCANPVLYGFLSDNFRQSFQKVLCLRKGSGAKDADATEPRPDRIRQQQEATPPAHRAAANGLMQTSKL

[5] = biological target: T1, Somatostatin receptor type 2 (Homo sapiens, UniProt P30874); test: Displacement of [125I][LTT]SRIF28 from human cloned sst2 receptor by autoradiography
T1 sequence (P30874 whole entry): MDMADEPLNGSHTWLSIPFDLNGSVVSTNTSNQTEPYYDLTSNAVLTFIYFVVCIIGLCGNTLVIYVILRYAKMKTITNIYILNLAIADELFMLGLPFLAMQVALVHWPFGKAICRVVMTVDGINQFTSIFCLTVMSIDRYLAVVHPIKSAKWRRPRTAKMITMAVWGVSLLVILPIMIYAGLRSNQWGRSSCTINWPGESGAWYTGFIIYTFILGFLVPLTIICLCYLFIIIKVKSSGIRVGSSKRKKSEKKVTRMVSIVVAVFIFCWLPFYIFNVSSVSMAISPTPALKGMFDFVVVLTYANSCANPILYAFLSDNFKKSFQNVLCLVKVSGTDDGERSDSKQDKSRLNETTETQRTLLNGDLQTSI

[6] = biological target: T1, Somatostatin receptor type 2; test: Antagonist activity at T7 epitope tagged human cloned sst2 expressed in HEK293 cells assessed as intracellular calcium release upto 10 uM; format: functional, cell-based
Summary of the method: (§1)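 HEK-sst2 cells seeded on poly-D-lysine, cultured 1 day, loaded with Fluo-4NW dye (assay buffer HBSS/20 mM HEPES, 2.5 mM probenecid) 30 min 37 °C plus 30 min RT. Analogues alone up to 10 μM, or [Tyr3]-octreotide with 100-fold excess analogue; fluorescence (ex 485/em 520 nm) recorded 60 s at RT; percentage of ionomycin (25 μM) maximum over baseline; ≥3 experiments in triplicate.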

[7] = biological target: T1, Somatostatin receptor type 2; test: Antagonist activity at T7 epitope tagged human cloned sst2 expressed in HEK293 cells assessed as [Tyr3]octreotide-induced intracellular calcium release upto 10 uM; format: functional, cell-based; summary of the method: as §1
[8] = biological target: T1, Somatostatin receptor type 2; test: Antagonist activity at T7 epitope tagged human cloned sst2 receptor expressed in HEK293 cells assessed as inhibition of [Tyr3]octreotide-induced receptor internalization upto 10 uM; format: functional, cell-based
Summary of the method: (§2)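 Surface T7-tagged sst2 on HEK-sst2 cells labelled with anti-T7 antibody 2 h RT in DMEM-LH, then cells exposed 30 min at 37 °C to analogue (alone up to 10 μM or with [Tyr3]-octreotide), fixed in 3% paraformaldehyde, probed with HRP anti-mouse IgG, ABTS read at OD405; surface receptor as % of untreated; mean ± SEM, three experiments in duplicate.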

[9] = biological target: T1, Somatostatin receptor type 2; test: Antagonist activity at T7 epitope tagged human cloned sst2 receptor expressed in HEK293 cells assessed as inhibition of [Tyr3]octreotide-induced receptor internalization upto 10 uM by immunofluorescence-based assay; format: functional, cell-based
Summary of the method: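 Immunofluorescence microscopy with sst2-specific antibody R2-88 on HEK-sst2 cells treated 30 min with vehicle, 100 nM [Tyr3]-octreotide, 100 nM [Tyr3]-octreotide plus 100-fold excess (10 μM) analogue, or analogue alone at 10 μM; internalization scored as punctate perinuclear staining.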

[10] = biological target: T1, Somatostatin receptor type 2; test: Antagonist activity at T7 epitope tagged human cloned sst2 receptor expressed in HEK293 cells assessed as inhibition of receptor internalization upto 10 uM by ELISA; format: functional, cell-based; summary of the method: as §2

Somatostatin receptor type 1, sequence (P30872 whole entry): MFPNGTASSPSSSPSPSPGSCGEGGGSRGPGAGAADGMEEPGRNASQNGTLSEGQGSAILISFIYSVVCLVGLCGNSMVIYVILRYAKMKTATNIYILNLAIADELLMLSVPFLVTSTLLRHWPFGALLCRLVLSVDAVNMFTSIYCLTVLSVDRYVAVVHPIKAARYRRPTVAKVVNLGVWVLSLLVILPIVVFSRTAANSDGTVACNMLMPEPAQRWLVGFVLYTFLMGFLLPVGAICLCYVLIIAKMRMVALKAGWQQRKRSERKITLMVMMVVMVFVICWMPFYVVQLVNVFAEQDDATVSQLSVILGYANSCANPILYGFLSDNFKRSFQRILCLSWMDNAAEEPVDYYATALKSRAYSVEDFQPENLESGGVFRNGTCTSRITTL

Row | SMILES | IC50 [1] [nM] | IC50 [2] [nM] | IC50 [3] [nM] | IC50 [4] [nM] | IC50 [5] [nM] | Activity [6] | Activity [7] | Activity [8] | Activity [9] | Activity [10]
1 | C[C@@H](O)[C@@H]1NC(=O)[C@H](CCCCN)NC(=O)[C@@H](Cc2ccc(NC(N)=O)cc2)NC(=O)[C@H](Cc2ccc(NC(=O)[C@@H]3CC(=O)NC(=O)N3)cc2)NC(=O)[C@H](NC(=O)[C@H](Cc2ccc(Cl)cc2)NC(=O)CN2CCN(CC(=O)O)CCN(CC(=O)O)CCN(CC(=O)O)CC2)CSSC[C@@H](C(=O)N[C@H](Cc2ccc(O)cc2)C(N)=O)NC1=O | > 1000 | > 1000 | > 1000 | > 1000 |  |  |  |  |  | 
2 | C[C@@H](O)[C@@H]1NC(=O)[C@H](CCCCN)NC(=O)[C@@H](Cc2c[nH]c3ccccc23)NC(=O)[C@H](Cc2ccc(NC(N)=O)cc2)NC(=O)[C@H](NC(=O)[C@@H](N)Cc2ccc(Cl)cc2)CSSC[C@@H](C(=O)N[C@@H](Cc2ccc(NC(=O)[C@@H]3CC(=O)NC(=O)N3)cc2)C(N)=O)NC1=O | > 1000 | 162 | > 1000 | 320 | 27 |  |  |  |  | 
3 | C[C@@H](O)[C@@H]1NC(=O)[C@H](CCCCN)NC(=O)[C@@H](Cc2ccc(NC(N)=O)cc2)NC(=O)[C@H](Cc2ccc(NC(=O)[C@@H]3CC(=O)NC(=O)N3)cc2)NC(=O)[C@H](NC(=O)[C@@H](N)Cc2ccc([N+](=O)[O-])cc2)CSSC[C@@H](C(=O)N[C@@H](Cc2ccc3ccccc3c2)C(N)=O)NC1=O | > 1000 | 451 | > 1000 | > 1000 | 2.7 |  |  |  |  | 
4 | C[C@@H](O)[C@@H]1NC(=O)[C@H](CCCCN)NC(=O)[C@@H](Cc2ccc(NC(N)=O)cc2)NC(=O)[C@H](Cc2ccc(NC(=O)[C@@H]3CC(=O)NC(=O)N3)cc2)NC(=O)[C@H](NC(=O)[C@@H](N)Cc2ccc(Cl)cc2)CSSC[C@@H](C(=O)N[C@@H](Cc2ccc3ccccc3c2)C(N)=O)NC1=O | > 1000 | 83 | > 1000 | > 1000 | 2.4 |  |  |  |  | 
5 | C[C@@H](O)[C@@H]1NC(=O)[C@H](CCCCN)NC(=O)[C@@H](Cc2ccc(NC(N)=O)cc2)NC(=O)[C@H](Cc2ccc(NC(=O)[C@@H]3CC(=O)NC(=O)N3)cc2)NC(=O)[C@H](NC(=O)[C@H](N)Cc2ccc(Cl)cc2)CSSC[C@@H](C(=O)N[C@@H](Cc2ccc3ccccc3c2)C(N)=O)NC1=O |  |  |  |  |  | inactive | Active | Active |  | 
6 | C[C@@H](O)[C@@H]1NC(=O)[C@H](CCCCN)NC(=O)[C@@H](Cc2c[nH]c3ccc(F)cc23)NC(=O)[C@H](Cc2ccc(NC(N)=O)cc2)NC(=O)[C@H](NC(=O)[C@H](N)Cc2ccc(Cl)cc2)CSSC[C@@H](C(=O)N[C@@H](Cc2ccc3ccccc3c2)C(N)=O)NC1=O |  |  |  |  |  | inactive | Active | Active |  | 

Next, values leading:

Row | IC50 [1] [nM] | IC50 [2] [nM] | IC50 [3] [nM] | IC50 [4] [nM] | IC50 [5] [nM] | Activity [6] | Activity [7] | Activity [8] | Activity [9] | Activity [10] | SMILES
7 | > 1000 | > 1000 | > 1000 | > 1000 | 1.7 |  |  |  |  |  | C[C@@H](O)[C@@H]1NC(=O)[C@H](CCCCN)NC(=O)[C@@H](Cc2ccc(NC(N)=O)cc2)NC(=O)[C@H](Cc2ccc(NC(=O)[C@@H]3CC(=O)NC(=O)N3)cc2)NC(=O)[C@H](NC(=O)[C@H](Cc2ccc(Cl)cc2)NC(=O)CN2CCN(CC(=O)O)CCN(CC(=O)O)CCN(CC(=O)O)CC2)CSSC[C@@H](C(=O)N[C@@H](Cc2ccc3ccccc3c2)C(N)=O)NC1=O
8 |  |  |  |  |  | inactive | Active | Active | Active |  | C[C@@H](O)[C@@H]1NC(=O)[C@H](CCCCN)NC(=O)[C@@H](Cc2ccc(NC(N)=O)cc2)NC(=O)[C@H](Cc2ccc(O)cc2)NC(=O)[C@H](NC(=O)[C@@H](Cc2ccc([N+](=O)[O-])cc2)NC(=O)CN2CCN(CC(=O)O)CCN(CC(=O)O)CCN(CC(=O)O)CC2)CSSC[C@@H](C(=O)N[C@H](Cc2ccc(O)cc2)C(N)=O)NC1=O
9 | > 1000 | 88 | 728 | 895 | 40 |  |  |  |  |  | C[C@@H](O)[C@@H]1NC(=O)[C@H](CCCCN)NC(=O)[C@@H](Cc2c[nH]c3ccccc23)NC(=O)[C@H](Cc2ccc(NC(N)=O)cc2)NC(=O)[C@H](NC(=O)[C@H](Cc2ccc(Cl)cc2)NC(=O)CCOCCOCCOCCNC(=O)CN2CCN(CC(=O)O)CCN(CC(=O)O)CCN(CC(=O)O)CC2)CSSC[C@@H](C(=O)N[C@@H](Cc2ccc3ccccc3c2)C(N)=O)NC1=O
10 | > 1000 | > 1000 | 455 | > 1000 | 1.2 |  |  |  |  |  | C[C@@H](O)[C@@H]1NC(=O)[C@H](CCCCN)NC(=O)[C@@H](Cc2c[nH]c3ccccc23)NC(=O)[C@H](Cc2ccc(O)c(I)c2)NC(=O)[C@H](NC(=O)[C@H](Cc2ccc([N+](=O)[O-])cc2)NC(=O)CN2CCN(CC(=O)O)CCN(CC(=O)O)CCN(CC(=O)O)CC2)CSSC[C@@H](C(=O)N[C@H](Cc2ccc(O)cc2)C(N)=O)NC1=O
11 |  |  |  |  |  | inactive | Active | Active | Active | inactive | C[C@@H](O)[C@@H]1NC(=O)[C@H](CCCCN)NC(=O)[C@@H](Cc2c[nH]c3ccccc23)NC(=O)[C@H](Cc2ccc(O)c(I)c2)NC(=O)[C@H](NC(=O)[C@@H](Cc2ccc([N+](=O)[O-])cc2)NC(=O)CN2CCN(CC(=O)O)CCN(CC(=O)O)CCN(CC(=O)O)CC2)CSSC[C@@H](C(=O)N[C@H](Cc2ccc(O)cc2)C(N)=O)NC1=O
12 |  |  |  |  |  | inactive | Active | Active | Active |  | C[C@@H](O)[C@@H]1NC(=O)[C@H](CCCCN)NC(=O)[C@@H](Cc2ccc(NC(N)=O)cc2)NC(=O)[C@H](Cc2ccc(NC(=O)[C@@H]3CC(=O)NC(=O)N3)cc2)NC(=O)[C@H](NC(=O)[C@@H](Cc2ccc(Cl)cc2)NC(=O)CN2CCN(CC(=O)O)CCN(CC(=O)O)CCN(CC(=O)O)CC2)CSSC[C@@H](C(=O)N[C@H](Cc2ccc(O)cc2)C(N)=O)NC1=O
13 |  |  |  |  |  | inactive | Active | Active |  |  | C[C@@H](O)[C@@H]1NC(=O)[C@H](CCCCN)NC(=O)[C@@H](Cc2c[nH]c3ccccc23)NC(=O)[C@H](Cc2ccc(NC(N)=O)cc2)NC(=O)[C@H](NC(=O)[C@@H](Cc2ccc(Cl)cc2)NC(=O)CN2CCN(CC(=O)O)CCN(CC(=O)O)CCN(CC(=O)O)CC2)CSSC[C@@H](C(=O)N[C@@H](Cc2ccc3ccccc3c2)C(N)=O)NC1=O
